The values below come from ChEMBL document CHEMBL5649170, “Sustained microglial depletion with CSF1R inhibitor impairs parenchymal plaque development in an Alzheimer's disease model” (Nat Commun, 2019).

What is called IC50 is the concentration at which inhibition is half-maximal. As a reminder, the AUC(0-inf) is the area under the concentration-time curve extrapolated to infinity. The term half-life denotes the time needed for the level to fall by half in the phase considered.

Data set [1] in a line: Drug concentration in wildtype mouse brain at 75 ppm administered as rodent chow starting from 1.5 months and measured after 5 months. The format is ADME, tissue-based. The following applies: route po, time 3.5 months, read-out: Ct. An outline of the steps: (§1)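 WT or 5xFAD mice were fed PLX3397 in AIN-76A chow at 600 ppm or 75 ppm from 1.5 to 5 months of age. Terminal brain and plasma drug concentrations were determined at study end.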

Data set [2] can be described thus: Drug concentration in 5XFAD mouse plasma at 600 ppm administered as rodent chow starting from 1.5 months and measured after 5 months. The format is ADME, cell-free. The following applies: route po, time 3.5 months. An outline of the steps: as §1
In data set [3] the test system is Mus musculus. Nature of the data set: Antialzheimer activity in 5XFAD mouse assessed as number of Iba1 positive cells per FOV in subiculum at 1200 ppm administered as rodent chow starting from 1.5 months and measured after 7 months by immunolabeling based confocal microscopic analysis (reference value: 1284 to 1582). The format is functional. The following applies: route po, time 5.5 months, 4015 h.

In data set [4] the target is T1, Macrophage colony-stimulating factor 1 receptor (Mus musculus) (UniProt P09581).
T1 sequence (whole entry): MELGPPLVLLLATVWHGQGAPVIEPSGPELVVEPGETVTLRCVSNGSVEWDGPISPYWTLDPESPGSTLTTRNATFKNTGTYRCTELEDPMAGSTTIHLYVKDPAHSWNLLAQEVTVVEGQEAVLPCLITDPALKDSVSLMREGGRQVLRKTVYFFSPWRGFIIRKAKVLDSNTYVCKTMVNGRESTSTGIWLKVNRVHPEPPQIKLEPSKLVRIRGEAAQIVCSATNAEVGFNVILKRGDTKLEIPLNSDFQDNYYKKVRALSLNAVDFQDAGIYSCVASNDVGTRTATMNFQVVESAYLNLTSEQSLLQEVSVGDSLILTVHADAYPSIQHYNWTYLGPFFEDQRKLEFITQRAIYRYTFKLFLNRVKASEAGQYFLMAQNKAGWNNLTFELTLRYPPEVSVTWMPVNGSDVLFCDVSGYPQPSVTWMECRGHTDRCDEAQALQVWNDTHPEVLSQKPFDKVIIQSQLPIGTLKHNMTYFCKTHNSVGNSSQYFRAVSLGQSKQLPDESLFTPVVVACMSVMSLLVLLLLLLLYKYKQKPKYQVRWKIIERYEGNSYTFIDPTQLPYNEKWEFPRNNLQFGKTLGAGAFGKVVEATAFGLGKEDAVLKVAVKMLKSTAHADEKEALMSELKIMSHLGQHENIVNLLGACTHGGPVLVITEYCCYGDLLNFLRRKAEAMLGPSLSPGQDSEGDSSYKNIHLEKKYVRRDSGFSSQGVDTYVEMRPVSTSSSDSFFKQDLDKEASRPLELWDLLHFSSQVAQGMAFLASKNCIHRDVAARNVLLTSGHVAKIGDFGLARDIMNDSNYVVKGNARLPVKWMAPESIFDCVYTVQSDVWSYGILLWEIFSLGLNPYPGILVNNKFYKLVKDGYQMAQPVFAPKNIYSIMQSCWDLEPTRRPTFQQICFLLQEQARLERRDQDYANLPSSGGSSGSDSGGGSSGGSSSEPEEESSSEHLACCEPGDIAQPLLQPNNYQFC
Put plainly: In vivo inhibition of CSF1R in wildtype mouse assessed as iron reactivity by measuring hemosiderin intensity of prussian blue staining in thalamus at 1200 ppm administered as rodent chow starting from 1.5 months and measured after 7 months by confocal microscopic analysis (reference value: 0.068 to 2.717 a.u.). It is filed as functional. The note with it: route po, time 5.5 months. An outline of the steps:
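Wild-type or 5xFAD mice fed PLX5622 (1200 ppm) in AIN-76A chow from 1.5 months of age, examined in 4- and 7-month-old cohorts. Brain sections stained with a Prussian blue kit per kit instructions to detect iron deposits (microbleeds).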

The target of data set [5] is Tyrosine-protein kinase Fes/Fps (Homo sapiens, UniProt P07332). Put plainly: Inhibition of FES (unknown origin).
For data set [6], the system named is Mus musculus. Put plainly: Antialzheimer activity in 5XFAD mouse assessed as amyloidbeta38 level in detergent soluble thalamus fraction measured per microgram protein at 1200 ppm administered as rodent chow starting from 1.5 months and measured after 7 months by ELISA (reference value: 0 to 0.010 pg). It is filed as functional. The following applies: route po, time 5.5 months, 4015 h. An outline of the steps:
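PLX5622 at 1200 ppm in chow given to 5xFAD mice from 1.5 months to 4 or 7 months of age; cortex and thalamus homogenized in TPER (detergent-soluble), pellets re-homogenized in 70% formic acid and spun 100,000 g, 1 h, 4 °C (insoluble); protein by Bradford/Lowry; Aβ species measured by Meso Scale electrochemiluminescence immunoassay, normalized to protein; n = 7–8 per group at 7 months.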

Data set [7] in a line: AUC (0 to infinity) in female rat at 1.13 mg/kg, iv administered as single dose. It is filed as ADME, organism-based. The note with it: in vivo.
The target in data set [8] is Casein kinase I isoform epsilon (Homo sapiens, UniProt P49674). Nature of the data set: Inhibition of CSNK1E (unknown origin).
Sequence of Casein kinase I isoform epsilon (P49674 whole entry, canonical isoform): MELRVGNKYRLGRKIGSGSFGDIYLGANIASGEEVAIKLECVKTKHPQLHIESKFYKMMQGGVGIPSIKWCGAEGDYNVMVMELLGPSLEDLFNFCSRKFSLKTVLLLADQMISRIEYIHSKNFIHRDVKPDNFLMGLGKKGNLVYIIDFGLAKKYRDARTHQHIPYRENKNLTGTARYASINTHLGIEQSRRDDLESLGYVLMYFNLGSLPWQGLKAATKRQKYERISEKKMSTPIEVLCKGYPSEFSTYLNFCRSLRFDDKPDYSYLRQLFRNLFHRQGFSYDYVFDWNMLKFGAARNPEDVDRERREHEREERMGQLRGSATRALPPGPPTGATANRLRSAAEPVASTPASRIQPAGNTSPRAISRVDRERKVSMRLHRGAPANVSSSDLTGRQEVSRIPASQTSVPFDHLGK
Data set [9] concerns the target Tyrosine-protein kinase FRK (Homo sapiens, UniProt P42685). Put plainly: Inhibition of FRK (unknown origin).
Another data set addresses Ephrin type-A receptor 3 (Homo sapiens, UniProt P29320). Put plainly: Inhibition of EPHA3 (unknown origin).
Data set [10] concerns Mus musculus. Nature of the data set: Antialzheimer activity in 5XFAD mouse assessed as time in platform zone at 1200 ppm administered as rodent chow for 10 to 24 weeks by Morris water maze test (reference value: 0 to 27 sec). The format is functional. The note with it: route po, time 10-24 weeks. The essentials: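 Morris water maze: a circular pool was filled with opaque water (white paint added), and mice were given four trials per acquisition day. Twenty-four hours after the last acquisition day, the platform was removed for a 60 s probe trial. Mice had been on 1200 ppm PLX5622 or control chow for 10 or 24 weeks from 1.5 months of age.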

Another data set has as its target Ephrin type-A receptor 8 (Homo sapiens, UniProt P29322). Nature of the data set: Inhibition of EPHA8 (unknown origin).
The nature of data set [11]: Toxicity in wildtype mouse assessed as number of open arm entries at 1200 ppm administered as rodent chow for 10 to 24 weeks by Elevated plus maze test (reference value: 7 to 29). The following applies: in vivo, po, time 10-24 weeks.
Data set [12] can be described thus: Effect on Cst7 gene expression in wild type mouse cortex at 1200 ppm administered as rodent chow starting from 1.5 months and measured after 7 months by RNA-Seq analysis (reference value: 0.102 to 0.891 RPKM). It is filed as functional. The note with it: route po, time 5.5 months, 4015 h.
Data set [13] has as its target Insulin-like growth factor 1 receptor (Homo sapiens, UniProt P08069). Nature of the data set: Inhibition of IGF1R (unknown origin).
Data set [14] has as its target Serine/threonine-protein kinase MRCK alpha (Homo sapiens, UniProt Q5VT25). Put plainly: Inhibition of CDC42_BPA (unknown origin).
Data set [15] relates to Mus musculus. Put plainly: Antialzheimer activity in 5XFAD mouse assessed as average diameter of claudin-5 blood vessels in Thio-S negative thalamus at 1200 ppm administered as rodent chow starting from 1.5 months and measured after 4 months by immunolabeling analysis. The format is functional. The following applies: route po, time 2.5 months, 1825 h.
Data set [16] is described as follows: Half-life in monkey at 1.35 mg/kg, iv administered as single dose. The format is ADME, organism-based, Macaca mulatta. The note with it: rhesus monkey, in vivo.
In data set [17] the target is Mitogen-activated protein kinase 12 (Homo sapiens, UniProt P53778). Put plainly: Inhibition of MAPK12 (unknown origin).

Some results are limits rather than exact numbers.

Sequence of Serine/threonine-protein kinase MRCK alpha (Q5VT25 whole entry): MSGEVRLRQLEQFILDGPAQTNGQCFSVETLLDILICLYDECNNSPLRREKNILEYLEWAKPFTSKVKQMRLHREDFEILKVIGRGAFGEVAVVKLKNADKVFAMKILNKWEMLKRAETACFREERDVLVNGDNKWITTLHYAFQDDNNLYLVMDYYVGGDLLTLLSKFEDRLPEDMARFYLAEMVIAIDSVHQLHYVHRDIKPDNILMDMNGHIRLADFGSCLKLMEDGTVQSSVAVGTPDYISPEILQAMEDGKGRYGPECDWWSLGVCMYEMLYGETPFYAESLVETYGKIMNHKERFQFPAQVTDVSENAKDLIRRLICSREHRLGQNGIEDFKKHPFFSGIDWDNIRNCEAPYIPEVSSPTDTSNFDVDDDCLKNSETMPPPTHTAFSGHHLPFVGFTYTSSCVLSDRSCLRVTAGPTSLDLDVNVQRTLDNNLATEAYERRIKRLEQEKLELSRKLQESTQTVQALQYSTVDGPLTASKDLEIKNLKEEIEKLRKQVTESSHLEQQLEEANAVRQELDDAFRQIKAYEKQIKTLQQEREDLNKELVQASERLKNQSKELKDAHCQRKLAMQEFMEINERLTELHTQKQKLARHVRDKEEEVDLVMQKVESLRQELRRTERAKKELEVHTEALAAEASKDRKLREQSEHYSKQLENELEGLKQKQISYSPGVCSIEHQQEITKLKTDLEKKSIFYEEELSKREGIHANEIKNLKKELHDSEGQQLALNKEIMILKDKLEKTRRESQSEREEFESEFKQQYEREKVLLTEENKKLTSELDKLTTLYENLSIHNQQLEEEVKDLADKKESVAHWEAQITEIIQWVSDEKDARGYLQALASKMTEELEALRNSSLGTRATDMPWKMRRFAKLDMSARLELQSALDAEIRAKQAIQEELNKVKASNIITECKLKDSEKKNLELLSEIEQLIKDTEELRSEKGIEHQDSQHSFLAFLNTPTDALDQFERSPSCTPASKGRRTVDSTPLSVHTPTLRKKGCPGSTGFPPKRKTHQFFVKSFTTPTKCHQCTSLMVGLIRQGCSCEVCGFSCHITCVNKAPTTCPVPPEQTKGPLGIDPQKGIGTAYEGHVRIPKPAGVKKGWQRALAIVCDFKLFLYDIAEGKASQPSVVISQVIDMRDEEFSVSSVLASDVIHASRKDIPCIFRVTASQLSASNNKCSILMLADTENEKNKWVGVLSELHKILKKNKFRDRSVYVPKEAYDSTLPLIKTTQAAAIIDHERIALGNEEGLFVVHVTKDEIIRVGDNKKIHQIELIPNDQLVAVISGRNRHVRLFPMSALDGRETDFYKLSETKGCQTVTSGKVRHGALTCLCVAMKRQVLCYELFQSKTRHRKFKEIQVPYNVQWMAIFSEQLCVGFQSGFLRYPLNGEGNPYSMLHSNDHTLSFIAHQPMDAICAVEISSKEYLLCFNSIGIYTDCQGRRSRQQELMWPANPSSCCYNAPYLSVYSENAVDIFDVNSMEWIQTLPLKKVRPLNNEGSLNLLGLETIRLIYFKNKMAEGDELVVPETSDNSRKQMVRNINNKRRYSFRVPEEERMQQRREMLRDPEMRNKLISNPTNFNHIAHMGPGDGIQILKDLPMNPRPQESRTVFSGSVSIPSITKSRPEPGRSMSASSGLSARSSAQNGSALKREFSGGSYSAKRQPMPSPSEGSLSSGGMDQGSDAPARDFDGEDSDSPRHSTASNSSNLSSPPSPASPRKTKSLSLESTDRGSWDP
Sequence of Ephrin type-A receptor 3 (P29320 whole entry): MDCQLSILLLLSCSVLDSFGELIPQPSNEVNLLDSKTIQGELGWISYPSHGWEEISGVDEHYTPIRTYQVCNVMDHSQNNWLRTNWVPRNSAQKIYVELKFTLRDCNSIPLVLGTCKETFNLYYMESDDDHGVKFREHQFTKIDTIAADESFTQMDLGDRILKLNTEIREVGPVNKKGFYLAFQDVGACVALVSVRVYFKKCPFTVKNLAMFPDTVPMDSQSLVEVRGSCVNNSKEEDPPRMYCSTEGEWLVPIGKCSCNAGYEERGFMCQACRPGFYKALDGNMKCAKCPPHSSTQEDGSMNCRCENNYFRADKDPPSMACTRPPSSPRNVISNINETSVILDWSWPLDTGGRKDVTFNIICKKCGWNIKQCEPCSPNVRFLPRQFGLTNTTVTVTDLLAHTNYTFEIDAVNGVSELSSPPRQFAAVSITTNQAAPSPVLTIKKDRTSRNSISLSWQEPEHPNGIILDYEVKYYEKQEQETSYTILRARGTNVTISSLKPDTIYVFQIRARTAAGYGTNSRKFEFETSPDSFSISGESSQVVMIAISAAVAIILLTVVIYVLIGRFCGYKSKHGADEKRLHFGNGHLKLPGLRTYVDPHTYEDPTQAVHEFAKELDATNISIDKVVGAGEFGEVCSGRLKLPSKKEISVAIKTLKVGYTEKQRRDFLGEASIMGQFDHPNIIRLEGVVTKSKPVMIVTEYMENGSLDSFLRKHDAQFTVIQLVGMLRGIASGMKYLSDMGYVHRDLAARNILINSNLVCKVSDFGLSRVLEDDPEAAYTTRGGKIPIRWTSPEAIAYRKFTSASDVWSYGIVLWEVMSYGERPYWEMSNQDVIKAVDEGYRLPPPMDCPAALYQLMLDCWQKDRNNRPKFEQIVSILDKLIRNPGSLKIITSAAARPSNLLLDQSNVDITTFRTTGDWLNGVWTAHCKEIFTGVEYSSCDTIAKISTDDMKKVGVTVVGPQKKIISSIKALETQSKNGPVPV
Sequence of Insulin-like growth factor 1 receptor (P08069 31-736 limits assumed): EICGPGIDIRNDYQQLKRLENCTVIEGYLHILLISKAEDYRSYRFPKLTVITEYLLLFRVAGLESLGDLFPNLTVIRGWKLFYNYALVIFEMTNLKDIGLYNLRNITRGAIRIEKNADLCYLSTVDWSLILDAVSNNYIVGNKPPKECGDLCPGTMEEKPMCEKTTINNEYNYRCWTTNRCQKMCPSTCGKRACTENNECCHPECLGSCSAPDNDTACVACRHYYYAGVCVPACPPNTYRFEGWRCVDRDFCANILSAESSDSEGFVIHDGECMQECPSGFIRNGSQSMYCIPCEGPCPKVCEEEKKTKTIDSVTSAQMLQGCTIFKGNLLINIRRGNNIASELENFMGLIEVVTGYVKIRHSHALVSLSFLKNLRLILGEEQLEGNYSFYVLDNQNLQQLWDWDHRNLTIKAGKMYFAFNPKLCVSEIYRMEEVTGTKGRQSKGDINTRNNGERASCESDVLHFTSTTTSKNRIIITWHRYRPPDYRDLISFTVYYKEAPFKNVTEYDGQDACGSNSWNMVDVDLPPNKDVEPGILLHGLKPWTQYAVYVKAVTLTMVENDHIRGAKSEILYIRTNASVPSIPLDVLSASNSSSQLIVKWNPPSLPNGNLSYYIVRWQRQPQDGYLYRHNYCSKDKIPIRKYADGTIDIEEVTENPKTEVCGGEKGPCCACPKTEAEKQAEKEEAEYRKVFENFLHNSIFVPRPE
Sequence of Insulin-like growth factor 1 receptor (P08069 741-1367 limits assumed): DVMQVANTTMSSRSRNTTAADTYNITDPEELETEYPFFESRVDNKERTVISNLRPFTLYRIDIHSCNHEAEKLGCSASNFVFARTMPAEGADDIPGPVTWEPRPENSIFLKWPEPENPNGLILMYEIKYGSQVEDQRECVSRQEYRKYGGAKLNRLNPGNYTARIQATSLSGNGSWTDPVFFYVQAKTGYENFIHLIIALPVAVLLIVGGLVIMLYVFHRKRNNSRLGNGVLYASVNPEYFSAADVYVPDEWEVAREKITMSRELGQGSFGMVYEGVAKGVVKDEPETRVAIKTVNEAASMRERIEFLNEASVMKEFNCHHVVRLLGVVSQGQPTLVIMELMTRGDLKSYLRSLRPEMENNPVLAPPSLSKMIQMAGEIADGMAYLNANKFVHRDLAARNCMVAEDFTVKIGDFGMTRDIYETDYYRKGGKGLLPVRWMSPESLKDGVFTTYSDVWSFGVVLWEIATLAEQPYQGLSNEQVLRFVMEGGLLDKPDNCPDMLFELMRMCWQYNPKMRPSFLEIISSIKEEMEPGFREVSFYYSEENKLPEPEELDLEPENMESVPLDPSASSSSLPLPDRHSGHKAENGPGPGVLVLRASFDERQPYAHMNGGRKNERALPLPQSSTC
Sequence of Tyrosine-protein kinase FRK (P42685 whole entry): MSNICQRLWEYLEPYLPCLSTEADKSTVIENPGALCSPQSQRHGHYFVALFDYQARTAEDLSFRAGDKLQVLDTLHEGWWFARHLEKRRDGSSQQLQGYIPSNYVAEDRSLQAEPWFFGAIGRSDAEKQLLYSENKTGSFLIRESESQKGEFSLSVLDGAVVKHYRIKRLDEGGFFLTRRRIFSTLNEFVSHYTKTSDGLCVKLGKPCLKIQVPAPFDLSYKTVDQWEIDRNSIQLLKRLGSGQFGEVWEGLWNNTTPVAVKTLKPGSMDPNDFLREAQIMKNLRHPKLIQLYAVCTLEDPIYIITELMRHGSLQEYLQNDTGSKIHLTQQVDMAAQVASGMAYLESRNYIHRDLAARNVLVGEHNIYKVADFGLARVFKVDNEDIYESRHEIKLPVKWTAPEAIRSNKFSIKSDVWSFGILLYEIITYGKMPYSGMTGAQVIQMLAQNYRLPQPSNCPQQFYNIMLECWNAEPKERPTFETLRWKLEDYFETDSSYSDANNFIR

On to `FC(F)(F)c1ccc(CNc2ccc(Cc3c[nH]c4ncc(Cl)cc34)cn2)cn1` [PEXIDARTINIB], for which the concentration at 2555 h came to 0.3 µM in data set [1] and 158 µM in data set [2].

On to `COc1ncc(F)cc1CNc1ccc(Cc2c[nH]c3ncc(C)cc23)c(F)n1` [PLX-5622], for which the Activity was 25 with Mus musculus [3]; 0 pg with Mus musculus [6]; 6 in [11]; 0 RPKM in data set [12]; 1.854 um in the data set with Mus musculus [15]. Moreover, in data set [4], the Flu intensity was 0.086 a.u. Also, the IC50 (in [5]; in data set [8]; in [9]; against Ephrin type-A receptor 3; against Ephrin type-A receptor 8; in data set [13]) was above 1000 nM throughout. In addition, the concentration for half-maximal inhibition (IC50) in [14] and in [17] was above 1000 nM throughout. In addition, the total exposure AUC(0-inf) in data set [7] amounted to 5110 ng·h/mL. In addition, the Time in the data set on Mus musculus [10] turned out to be 0 s. For the same molecule, the half-life in data set [16] was 2.2 h.
